Activity calls are given as the source filed them. No cut-off for these calls is given here.
How the values were obtained:
Assay type in all cases: functional, cell-based
P2Y purinoceptor 6 [1] = target: T1, P2Y purinoceptor 6 (Homo sapiens, UniProt Q15077); experiment: Agonist activity at human recombinant P2Y6 receptor expressed in 1321N1 cells assessed as PLC-mediated [3H]IP production
How it was run: (§1)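 Stable 1321N1 astrocytoma line expressing human P2Y6, grown to confluence and labelled 12 h in serum-free, inositol-free DMEM with 0.4 μCi myo-[3H]inositol. Agonists were added in Hepes pH 7.3 with LiCl for 20 min at 37 °C. The reaction was stopped with ice-cold 50 mM formic acid, neutralised with NH4OH, and [3H]inositol phosphates separated on Dowex AG 1-X8. EC50 came from four-parameter logistic fits; ratio to UDP EC50. Triplicates, ≥3 experiments.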

P2Y purinoceptor 6 [2] = target: T1, P2Y purinoceptor 6; experiment: Agonist activity at human recombinant P2Y6 receptor expressed in 1321N1 cells assessed as PLC-mediated [3H]IP production relative to UDP; how it was run: as §1
P2Y purinoceptor 2 [3] = target: T2, P2Y purinoceptor 2 (Homo sapiens, UniProt P41231); experiment: Agonist activity at human recombinant P2Y2 receptor expressed in 1321N1 cells assessed as PLC-mediated [3H]IP production relative to UTP
P2Y purinoceptor 4 [4] = target: T3, P2Y purinoceptor 4 (Homo sapiens, UniProt P51582); experiment: Agonist activity at human recombinant P2Y4 receptor expressed in 1321N1 cells assessed as PLC-mediated [3H]IP production relative to UTP
P2Y purinoceptor 6 [5] = target: T1, P2Y purinoceptor 6; experiment: Agonist activity at human recombinant P2Y6 receptor expressed in 1321N1 cells assessed as PLC-mediated [3H]IP production at 10 uM realtive to UDP
How it was run: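 Human P2Y6 in 1321N1 cells prelabelled with myo-[3H]inositol, then exposed to agonist at 10 μM in Hepes pH 7.3 with LiCl for 20 min at 37 °C. [3H]inositol phosphates were isolated by Dowex anion exchange. Response is expressed as % of the effect of a maximally effective UDP concentration in the same experiment.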

P2Y purinoceptor 2 [6] = target: T2, P2Y purinoceptor 2; experiment: Agonist activity at human recombinant P2Y2 receptor expressed in 1321N1 cells assessed as PLC-mediated [3H]IP production
P2Y purinoceptor 4 [7] = target: T3, P2Y purinoceptor 4; experiment: Agonist activity at human recombinant P2Y4 receptor expressed in 1321N1 cells assessed as PLC-mediated [3H]IP production
P2Y purinoceptor 4 [8] = target: T3, P2Y purinoceptor 4; experiment: Agonist activity at human recombinant P2Y4 receptor expressed in 1321N1 cells assessed as PLC-mediated [3H]IP production relative to UTP at 10 uM

T2 sequence (P41231 whole entry): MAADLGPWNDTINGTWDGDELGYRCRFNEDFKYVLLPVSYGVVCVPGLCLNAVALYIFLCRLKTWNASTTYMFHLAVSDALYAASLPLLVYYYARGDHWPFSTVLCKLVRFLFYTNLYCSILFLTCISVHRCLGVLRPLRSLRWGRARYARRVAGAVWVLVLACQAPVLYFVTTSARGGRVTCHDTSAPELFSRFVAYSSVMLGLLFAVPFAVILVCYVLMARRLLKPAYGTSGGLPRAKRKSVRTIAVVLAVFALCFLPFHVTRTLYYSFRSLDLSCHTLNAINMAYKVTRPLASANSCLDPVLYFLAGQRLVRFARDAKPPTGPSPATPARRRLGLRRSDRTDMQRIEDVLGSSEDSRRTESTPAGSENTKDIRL
T3 sequence (P51582 whole entry): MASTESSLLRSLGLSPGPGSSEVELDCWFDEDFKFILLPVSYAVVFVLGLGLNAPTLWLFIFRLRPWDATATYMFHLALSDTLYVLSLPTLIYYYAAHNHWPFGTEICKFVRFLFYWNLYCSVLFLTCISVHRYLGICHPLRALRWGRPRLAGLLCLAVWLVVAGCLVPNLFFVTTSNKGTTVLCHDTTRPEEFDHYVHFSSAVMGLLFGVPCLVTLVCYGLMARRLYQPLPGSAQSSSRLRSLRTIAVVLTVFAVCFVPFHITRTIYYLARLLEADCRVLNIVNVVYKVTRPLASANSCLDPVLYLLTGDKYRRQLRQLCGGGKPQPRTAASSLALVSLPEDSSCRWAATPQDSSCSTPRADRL
T1 sequence (Q15077 whole entry): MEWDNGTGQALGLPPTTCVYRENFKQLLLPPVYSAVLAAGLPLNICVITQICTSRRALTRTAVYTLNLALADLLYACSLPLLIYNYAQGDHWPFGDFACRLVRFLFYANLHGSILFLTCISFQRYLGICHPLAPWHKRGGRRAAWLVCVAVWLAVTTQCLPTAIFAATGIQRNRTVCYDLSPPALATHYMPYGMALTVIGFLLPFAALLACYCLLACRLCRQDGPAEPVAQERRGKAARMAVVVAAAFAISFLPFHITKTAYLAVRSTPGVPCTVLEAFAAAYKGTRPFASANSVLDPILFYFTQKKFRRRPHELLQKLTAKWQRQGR

EC50 (P2Y purinoceptor 6 [1]) [µM] | Ratio EC50 (P2Y purinoceptor 6 [2]) | Ratio EC50 (P2Y purinoceptor 2 [3]) | Ratio EC50 (P2Y purinoceptor 4 [4]) | SMILES | further results
1.1 | – | – | – | O=C(O)CCSc1ccn([C@@H]2O[C@H](COP(=O)(O)OP(=O)(O)O)[C@@H](O)[C@H]2O)c(=O)n1 | –
3.3 | 250 | 24 | 47 | Cn1c(=O)ccn([C@@H]2O[C@H](COP(=O)(O)OP(=O)(O)O)[C@@H](O)[C@H]2O)c1=O | –
0.015 | 1.1 | 17 | 55 | O=c1[nH]c(=O)n([C@@H]2O[C@H](COP(=O)(O)OP(=O)(O)O)[C@@H](O)[C@H]2O)cc1I | –
0.8 | – | – | – | O=c1nc(SCc2ccccc2)ccn1[C@@H]1O[C@H](COP(=O)(O)OP(=O)(O)O)[C@@H](O)[C@H]1O | –
0.56 | – | – | – | C=CCSc1ccn([C@@H]2O[C@H](COP(=O)(O)OP(=O)(O)O)[C@@H](O)[C@H]2O)c(=O)n1 | –
18 | – | – | – | NC(=O)CSc1ccn([C@@H]2O[C@H](COP(=O)(O)OP(=O)(O)O)[C@@H](O)[C@H]2O)c(=O)n1 | –
0.013 | – | – | – | O=c1ccn([C@@H]2O[C@H](COP(=O)(O)OP(=O)(O)O)[C@@H](O)[C@H]2O)c(=O)[nH]1 [URIDINE_DIPHOSPHATE] | –
4.9 | – | – | – | CCCCCCSc1ccn([C@@H]2O[C@H](COP(=O)(O)OP(=O)(O)O)[C@@H](O)[C@H]2O)c(=O)n1 | –
1.7 | – | – | – | O=C(O)CSc1ccn([C@@H]2O[C@H](COP(=O)(O)OP(=O)(O)O)[C@@H](O)[C@H]2O)c(=O)n1 | –
0.08 | 6 | 0.53 | 0.32 | O=c1[nH]c(=S)ccn1[C@@H]1O[C@H](COP(=O)(O)OP(=O)(O)O)[C@@H](O)[C@H]1O | –
3.9 | 300 | 1.3 | 16 | N[C@@H]1[C@H](O)[C@@H](COP(=O)(O)OP(=O)(O)O)O[C@H]1n1ccc(=O)[nH]c1=O | –
8.8 | – | – | – | O=C(O)CCCSc1ccn([C@@H]2O[C@H](COP(=O)(O)OP(=O)(O)O)[C@@H](O)[C@H]2O)c(=O)n1 | –
0.06 | 4 | 0.71 | 4.8 | O=c1ccn([C@@H]2O[C@H](COP(=O)(O)OP(=O)(O)O)[C@@H](O)[C@H]2O)c(=S)[nH]1 | –
88 | 1000 | 110 | – | Nc1ccn([C@@H]2O[C@H](COP(=O)(O)OP(=O)(O)O)[C@@H](O)[C@H]2O)c(=O)n1 | Activity (P2Y purinoceptor 4 [8]): inactive
0.28 | – | – | – | CCSc1ccn([C@@H]2O[C@H](COP(=O)(O)OP(=O)(O)O)[C@@H](O)[C@H]2O)c(=O)n1 | –
2.3 | – | – | – | CSc1ccn([C@@H]2O[C@H](COP(=O)(O)OP(=O)(O)O)[C@@H](O)[C@H]2O)c(=O)n1 | –

Second part, the compound before the results:

SMILES | EC50 (P2Y purinoceptor 6 [1]) [µM] | Ratio EC50 (P2Y purinoceptor 6 [2]) | Ratio EC50 (P2Y purinoceptor 2 [3]) | Ratio EC50 (P2Y purinoceptor 4 [4]) | further results
O=c1ccn([C@@H]2O[C@H](COP(=O)(O)OP(=O)(O)OC[C@H]3O[C@@H](n4ccc(=O)[nH]c4=O)[C@H](O)[C@@H]3O)[C@@H](O)[C@H]2O)c(=O)[nH]1 | 2.3 | – | – | – | –
O=c1ccn([C@@H]2O[C@H](COP(=O)(O)OP(=O)(O)O)[C@@H](O)[C@@H]2F)c(=O)[nH]1 | 5.5 | 420 | 11 | 7.1 | –
O=c1ccn([C@]23CC2[C@H](COP(=O)(O)OP(=O)(O)O)[C@@H](O)C3)c(=O)[nH]1 (some centres undefined) | 0.23 | – | – | – | –
CCSc1ccn([C@@H]2O[C@H](COP(=O)(O)OP(=O)(O)OC[C@H]3O[C@@H](n4ccc(SCC)nc4=O)[C@H](O)[C@@H]3O)[C@@H](O)[C@H]2O)c(=O)n1 | – | – | – | – | Efficacy (P2Y purinoceptor 6 [5]): < 50%
Nc1nc2c(ncn2[C@@H]2O[C@H](COP(=O)(O)OP(=O)(O)O)[C@@H](O)[C@H]2O)c(=O)[nH]1 | 45 | 500 | 54 | 90 | –
O=c1ccn([C@@H]2C3C[C@@]3(COP(=O)(O)OP(=O)(O)O)[C@@H](O)[C@H]2O)c(=O)[nH]1 (some centres undefined) | – | > 7000 | 2 | 1.7 | –
[N-]=[N+]=N[C@@H]1[C@H](O)[C@@H](COP(=O)(O)OP(=O)(O)O)O[C@H]1n1ccc(=O)[nH]c1=O | 1.5 | 120 | 100 | 15 | –
O=c1nc(SCc2ccccc2)ccn1[C@@H]1O[C@H](COP(=O)(O)OP(=O)(O)OC[C@H]2O[C@@H](n3ccc(SCc4ccccc4)nc3=O)[C@H](O)[C@@H]2O)[C@@H](O)[C@H]1O | – | – | – | – | Efficacy (P2Y purinoceptor 6 [5]): < 50%
O=c1ccn([C@@H]2O[C@H](COP(=O)(O)OP(=O)(O)O)C[C@H]2O)c(=O)[nH]1 | 2.5 | 190 | 17 | 42 | EC50 (P2Y purinoceptor 2 [6]): 0.81 µM; EC50 (P2Y purinoceptor 4 [7]): 3.1 µM
O=c1ccn([C@@H]2O[C@@]3(COP(=O)(O)OP(=O)(O)O)C[C@H]3[C@H]2O)c(=O)[nH]1 | 3.5 | – | – | – | –
Nc1ncnc2c1ncn2[C@@H]1O[C@H](COP(=O)(O)OP(=O)(O)O)[C@@H](O)[C@H]1O [ADENOSINE DIPHOSPHATE] | 65 | > 7000 | 1.7 | – | Activity (P2Y purinoceptor 4 [8]): inactive

— ChEMBL document CHEMBL1149485, “Structure-activity relationships of uridine 5'-diphosphate analogues at the human P2Y6 receptor” (J Med Chem, 2006)
